Data set [1] is described as follows: Percent parent compound extracted at 24 hours from liver using CHCl3/CH3OH. The class given is ADME, tissue-based. Summed up:
(§1)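 Lipid extracts from plasma, adrenal cortex and liver taken at 0.5 or 24 h after iv dosing were run on TLC beside unlabeled ester reference (iodine vapor). Eluents were petroleum ether/diethyl ether 7:2 for the cholesteryl ester and benzene/ethyl acetate 9:1 for the others, developed 14.5 cm. Plates were cut into 1-cm strips and counted; parent given as percent of extractable radioactivity.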

Data set [2] concerns Rattus norvegicus. The data set is described as follows: Evaluated for distribution at 24 hours after intravenous administration in blood of female Sprague Dawley rats. The class given is ADME, organism-based. As to conditions: in vivo. Summed up: (§2)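 Radioiodinated compound solubilized in Tween (2–3% clear solution) and given intravenously to adult female Sprague-Dawley rats, 200–250 g; 5–30 µCi per animal, 4–5 rats per group. Killed by exsanguination under ether anesthesia; organs blotted, adrenal cortex dissected from medulla, weighed samples gamma-counted (84% efficiency). Expressed as percent administered dose per gram tissue ± SEM.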

Data set [3] is described as follows: Percent lipid extracted at 24 hours from plasma using CHCl3/CH3OH. It is filed as ADME, cell-free. Summed up: (§3)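 Same iv dosing of radioiodinated ester in Tween to female Sprague-Dawley rats. At 0.5 or 24 h, plasma, adrenal cortex and liver were extracted with CHCl3/CH3OH. Radioactivity in the lipid extract was counted and reported as percent of tissue radioactivity extractable, ± SE.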

A short description of data set [4]: Percent lipid extracted at 24 hr from liver using CHCl3/CH3OH. It is filed as ADME, tissue-based. The procedure, abridged:
as §3

Data set [5] in a line: Percent lipid extracted at 0.5 hr from adrenal […] using CHCl3/CH3OH. The class given is ADME, tissue-based. Summed up:
as §3

The nature of data set [6]: Percent parent compound extracted at 0.5 hr from liver using CHCl3/CH3OH. It is filed as ADME, tissue-based. Summed up:
as §1

In data set [7] the test system is Rattus norvegicus. The data set is described as follows: Evaluated for distribution at 0.5 hr after intravenous administration in ovary of female Sprague Dawley rats. As to conditions: in vivo. The class given is ADME, organism-based, Female gonad. The procedure, abridged:
as §2

Data set [8] has as its system Rattus norvegicus. The data set is described as follows: Evaluated for distribution at 0.5 hr after intravenous administration in adrenal cortex of female Sprague Dawley rats. It is filed as ADME, organism-based. As to conditions: in vivo. The procedure, abridged:
as §2

Data set [9] can be described thus: Percent parent compound extracted at 0.5 hr from plasma using CHCl3/CH3OH. The class given is ADME, cell-free. The settings on record: read-out: Extracted. Summed up:
as §1

Data set [10] in a line: Percent parent compound extracted at 24 hours from adrenal cortex using CHCl3/CH3OH. It is filed as ADME, tissue-based. Summed up:
as §1

The subject of data set [11] is Rattus norvegicus. The data set is described as follows: Evaluated for distribution at 0.5 hr after intravenous administration in thyroid of female Sprague Dawley rats. The settings on record: in vivo. It is filed as ADME, organism-based, Thyroid gland. Summed up:
as §2

In data set [12] the test system is Rattus norvegicus. The data set is described as follows: Evaluated for distribution at 0.5 hr after intravenous administration in blood of female Sprague Dawley rats. The class given is ADME, organism-based. As to conditions: in vivo. The procedure, abridged:
as §2

Data set [13] relates to Rattus norvegicus. The data set is described as follows: Evaluated for distribution at 0.5 hr after intravenous administration in liver of female Sprague Dawley rats. The settings on record: in vivo. The class given is ADME, organism-based. Summed up: as §2
For data set [14], the system named is Rattus norvegicus. The data set is described as follows: Evaluated for distribution at 24 hours after intravenous administration in ovary of female Sprague Dawley rats. The class given is ADME, organism-based, Female gonad. The settings on record: in vivo. Summed up: as §2
A short description of data set [15]: Percent parent compound extracted at 0.5 hr from adrenal cortex using CHCl3/CH3OH. The class given is ADME, tissue-based. Summed up: as §1
Data set [16] is described as follows: Percent lipid extracted at 24 hours from adrenal cortex using CHCl3/CH3OH. The class given is ADME, tissue-based. Summed up: as §3
The nature of data set [17]: Percent lipid extracted at 0.5 hr from liver using CHCl3/CH3OH. It is filed as ADME, tissue-based. Summed up: as §3
The nature of data set [18]: Percent parent compound extracted at 24 hours from plasma using CHCl3/CH3OH. The class given is ADME, cell-free. The settings on record: read-out: Extracted. Summed up: as §1
Data set [19] concerns Rattus norvegicus. The data set is described as follows: Evaluated for distribution at 24 hours after intravenous administration in adrenal cortex of female Sprague Dawley rats. The class given is ADME, organism-based. As to conditions: in vivo. The procedure, abridged: as §2
Data set [20] relates to Rattus norvegicus. The data set is described as follows: Evaluated for distribution at 24 hours after intravenous administration in thyroid of female Sprague Dawley rats. The class given is ADME, organism-based, Thyroid gland. The settings on record: in vivo. Summed up: as §2
A short description of data set [21]: Percent lipid extracted at 0.5 hr from […] using CHCl3/CH3OH. It is filed as ADME, cell-free. The procedure, abridged:
as §3

For data set [22], the system named is Rattus norvegicus. The data set is described as follows: Evaluated for distribution at 24 hours after intravenous administration in liver of female Sprague Dawley rats. The class given is ADME, organism-based. As to conditions: in vivo. Summed up:
as §2

The values below come from ChEMBL document CHEMBL1122203, “Potential tumor- or organ-imaging agents. 23. Sterol esters of iopanoic acid” (J Med Chem, 1982).

For the compound `CCC(Cc1c(I)cc(I)c(N)c1I)C(=O)OC1CCC2(C)C(=CCC3C2CCC2(C)C(C(C)=O)CCC32)C1` (stereo unspecified), the Extracted was 69.1% in [1]; 60% in [3]; 76.1% in data set [4]; 89.5% in [5]; 89.2% in data set [6]; 68.2% in data set [10]. Moreover, the Extracted in data set [15] is recorded as 92.1%; in data set [16] it was 87.3%; in data set [17], 87.6%; in data set [21], 86.7%. Also, the Distribution stood at 0.039% in the data set on Rattus norvegicus [2]; 2.126% in the data set with Rattus norvegicus [7]; 23.083% with Rattus norvegicus [8]; 0.945% with Rattus norvegicus [11]; 1.727% in the data set on Rattus norvegicus [12]; 5.214% in the data set on Rattus norvegicus [13]. Moreover, the Distribution in the data set on Rattus norvegicus [14] is on record as 1.085%; with Rattus norvegicus [19], 4.256%; with Rattus norvegicus [20], 156.7%; in the data set with Rattus norvegicus [22] it was 0.386%. Moreover, the remaining at 0.5 h in data set [9] came out at 91.9%. In addition, the remaining at 24 h in data set [18] was 44.6%.
On to `CCC(Cc1c(I)cc(I)c(N)c1I)C(=O)OC1CCC2(C)C(=CCC3C4CCC(=O)C4(C)CCC32)C1` (stereo unspecified), for which the Extracted in data set [1] worked out at 42.5%; in data set [3], 64.2%; in data set [4], 61.8%; in [5] it was 85.5%; in data set [6] it was 61.8%; in data set [10], 16.8%. Moreover, the Extracted was 83.4% in data set [15], 83.4% in [16], 81.5% in data set [17] and 63.1% in data set [21]. Besides, the Distribution in the data set on Rattus norvegicus [2] is 0.085%; with Rattus norvegicus [7], 1.886%; with Rattus norvegicus [8] it was 15.38%; in the data set on Rattus norvegicus [11] it was 1.392%; in the data set on Rattus norvegicus [12] it was 1.275%; in the data set on Rattus norvegicus [13], 3.612%. For the same compound, the Distribution in the data set on Rattus norvegicus [14] is listed as 1.205%; in the data set on Rattus norvegicus [19] it was 3.958%; in the data set on Rattus norvegicus [20] it was 143.74%; in the data set with Rattus norvegicus [22], 0.108%. The remaining at 0.5 h in [9] is 64.2%. Besides, the remaining at 24 h in data set [18] was determined as 38%.
Turning to `CCC(Cc1c(I)cc(I)c(N)c1I)C(=O)OC1CCC2(C)C(=CCC3C2CCC2(C)C(C(C)CCCC(C)C)CCC32)C1` (stereo unspecified), the Extracted was determined as 97.8% in data set [1]; 85.8% in data set [3]; 91.2% in data set [4]; 83.1% in data set [5]; 97.8% in data set [6]; 96.9% in data set [10]. Also, the Extracted is reported as 96.9% in [15], 92.1% in data set [16], 87.2% in [17] and 83.4% in data set [21]. In addition, the Distribution is 0.696% in the data set on Rattus norvegicus [2]; 5.161% in the data set with Rattus norvegicus [7]; 4.9% with Rattus norvegicus [8]; 0.868% with Rattus norvegicus [11]; 5.191% in the data set with Rattus norvegicus [12]; 4.035% in the data set on Rattus norvegicus [13]. The Distribution with Rattus norvegicus [14] is 24.542%; with Rattus norvegicus [19], 11.029%; in the data set on Rattus norvegicus [20], 3.571%; in the data set on Rattus norvegicus [22], 6.59%. The remaining at 0.5 h in data set [9] amounted to 96%. In addition, the remaining at 24 h in data set [18] amounted to 96.1%.
